Some results are limits rather than exact numbers.

This is an account of results in ChEMBL document CHEMBL1126706, “Structure-activity relationship of N-[2-(dimethylamino)-6-[3-(5-methyl-4-phenyl-1H-imidazol-1-yl)propoxy] phenyl]-N'-pentylurea and analogues. Novel potent inhibitors of acyl-CoA:cholesterol O-acyltransferase with antiatherosclerotic activity” (J Med Chem, 1993).

The target of assay [1] is T1, Acyl-CoA:cholesterol acyltransferase (Oryctolagus cuniculus, UniProt Q95214).
T1 sequence (Q95214 whole entry): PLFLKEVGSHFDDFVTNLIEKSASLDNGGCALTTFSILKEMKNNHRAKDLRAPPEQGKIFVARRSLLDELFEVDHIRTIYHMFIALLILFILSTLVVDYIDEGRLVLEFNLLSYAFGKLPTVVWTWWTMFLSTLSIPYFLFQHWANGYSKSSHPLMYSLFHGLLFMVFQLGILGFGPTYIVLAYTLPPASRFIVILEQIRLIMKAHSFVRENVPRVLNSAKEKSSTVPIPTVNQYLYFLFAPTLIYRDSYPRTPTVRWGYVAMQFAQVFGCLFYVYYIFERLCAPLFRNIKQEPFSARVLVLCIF
Nature of the assay: Tested for inhibition against acyl coenzyme A:cholesterol acyltransferase from rabbit aorta homogenate. Format: tissue-based.

The target in a further assay is O-acyltransferase (Oryctolagus cuniculus, UniProt G1SFD9). The assay can be described thus: Tested for inhibition against acyl coenzyme A:cholesterol acyltransferase from rabbit intestine microsomes. In outline:
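Intestinal mucosa microsomes from NZW rabbit (10000g then 105000g pellet, buffered sucrose pH 7.4). Endogenous cholesterol plus 40 μM [1-14C]oleoyl-CoA in K2HPO4 buffer pH 7.4 with 2.4 mg/mL BSA; compound preincubated 3 min at 37 °C, enzyme (8 mg protein/mL) added, 2 min reaction, chloroform/methanol 2:1 stop. IC50 from triplicate tubes per concentration.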

The subject of assay [2] is Oryctolagus cuniculus. Nature of the assay: Tested for the plasma total cholesterol level in rabbit after administration of 0.2% (w/w) of drug for first 4 days. Type of assay: functional, organism-based. The essentials:
(§1)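 Male NZW rabbits (2.5-3.0 kg) were fed chow with 0.5% cholesterol and 0.5% olive oil, 100 g/day, for 8 weeks, then randomized by plasma cholesterol. Drug was mixed into the diet for 4 weeks, either 0.2% (w/w) for 4 days then 0.1%, or 0.1% throughout. Plasma total cholesterol was measured enzymatically in EDTA ear-vein blood. Mean ± SEM; Student's t test vs control.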

The species named for assay [3] is Oryctolagus cuniculus. Nature of the assay: Tested for the atheromatous lesion development in rabbit. Format: functional. The essentials: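 Male NZW rabbits (2.5-3.0 kg) fed 100 g/day chow with 0.5% cholesterol and 0.5% olive oil for 8 weeks, randomized by plasma cholesterol, then 4 weeks with drug mixed in diet (0.2% then 0.1% w/w, or 0.1% w/w). Thoracic aorta halved: one half formalin-fixed, Sudan IV-stained, stained area measured by image analysis; other half cholesterol content by TLC-FID. Mean ± SEM, 7-12 per group, Student's t test.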

The species named for assay [4] is Rattus norvegicus. The assay can be described thus: Tested for hypocholesterolemic activity required to decrease serum total cholesterol. Format: functional. In outline: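 Male Sprague-Dawley rats (5 weeks) on 1% cholesterol/0.5% cholic acid chow; drug in 2% Sefuzol given orally once daily for 5 days. Serum total cholesterol measured enzymatically after 5 h fast. ED30 (mg/kg dose lowering serum cholesterol to 30% of control) read from dose-response curve of at least 3 doses, n = 4 or 5.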

The test system of assay [5] is Rattus norvegicus. The assay can be described thus: Tested for cholesterol lowering activity in rats after a dose of 50 mg/kg once a day for 2 days. Format: functional. The essentials: (§2)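 Male Sprague-Dawley rats, 5 weeks old, fed chow with 1% cholesterol and 0.5% cholic acid while given drug orally once daily as a suspension in 2% Sefuzol. Starved 5 h after last dose, bled from abdominal aorta under ether; serum total cholesterol measured enzymatically. Result as percent of control (n ≥ 4).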

The test system of assay [6] is Oryctolagus cuniculus. The assay can be described thus: Tested for the plasma total cholesterol level in rabbit after administration of 0.1% (w/w) of drug for first 4 days. Format: functional, organism-based. The essentials: as §1
Assay [7] has as its system Rattus norvegicus. The assay can be described thus: Tested for cholesterol lowering activity in rats after a dose of 10 mg/kg once a day for 5 days. Format: functional. The essentials: as §2
For assay [8], the system named is Rattus norvegicus. The assay can be described thus: Tested for cholesterol lowering activity in rats after a dose of 30 mg/kg once a day for 5 days. Type of assay: functional. The note with it: dose 10 mg/kg; in the assay text read “10 mg/kg” for “30 mg/kg”. The essentials:
as §2

O-acyltransferase, sequence (G1SFD9 1-524): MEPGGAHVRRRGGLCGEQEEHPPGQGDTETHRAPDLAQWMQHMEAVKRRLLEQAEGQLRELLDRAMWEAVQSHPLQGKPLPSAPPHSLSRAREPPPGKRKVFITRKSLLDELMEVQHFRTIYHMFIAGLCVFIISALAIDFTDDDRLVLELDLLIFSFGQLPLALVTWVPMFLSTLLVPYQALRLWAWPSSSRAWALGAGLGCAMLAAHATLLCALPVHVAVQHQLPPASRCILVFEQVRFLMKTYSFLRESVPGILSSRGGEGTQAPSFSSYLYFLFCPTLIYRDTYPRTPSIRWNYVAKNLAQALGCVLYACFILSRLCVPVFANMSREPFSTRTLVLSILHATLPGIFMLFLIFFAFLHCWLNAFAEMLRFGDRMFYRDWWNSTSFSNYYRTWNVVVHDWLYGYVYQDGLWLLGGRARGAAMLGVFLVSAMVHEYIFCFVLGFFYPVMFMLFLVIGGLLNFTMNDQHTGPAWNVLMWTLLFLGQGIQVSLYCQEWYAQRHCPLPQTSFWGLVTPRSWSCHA

By IC50 is commonly meant the concentration at which inhibition is half-maximal. A higher IC50 goes with weaker potency in that assay. Turning to `CCCCCNC(=O)N(C)c1c(OCCCn2cnc(-c3ccccc3)c2)cccc1N(C)C`, the IC50 amounted to 400 nM in assay [1] and 930 nM against O-acyltransferase.

`CCCCCNC(=O)Nc1c(OCCCn2cnc(-c3ccccc3)c2)cccc1N(C)C`: the IC50 amounted to 160 nM in assay [1] and 31 nM against O-acyltransferase. Moreover, the Plasma total cholesterol in the assay with Oryctolagus cuniculus [2] turned out to be 830 mg/dL. This compound registered a Surface involvement in the assay filed under Oryctolagus cuniculus [3] of 22.8%. The compound further registered an ED30 in the assay listed under Rattus norvegicus [4] of 14 mg/kg. Moreover, the Cholesterol reduction with Rattus norvegicus [5] is recorded as -51%.

For the compound `CCCCCNC(=O)Nc1cc(OCCCn2cnc(-c3ccccc3)c2C)ccc1N(C)C`, the IC50 (in assay [1]; on O-acyltransferase) was 410 nM each time.

In the case of `CCCCCCNc1c(OCCCn2cnc(-c3ccccc3)c2)cccc1N(C)C`, the IC50 in assay [1] amounted to 3300 nM; against O-acyltransferase it was 11000 nM.

`CCCCCNC(=O)Nc1c(OCCCn2cnc(-c3ccccc3)c2C)cccc1N(C)C`: the 50% inhibitory concentration (IC50) in assay [1] came to 110 nM. This compound also came in with a Plasma total cholesterol with Oryctolagus cuniculus [6] of 800 mg/dL. The Surface involvement in the assay filed under Oryctolagus cuniculus [3] worked out at 21%. Moreover, the ED30 in the assay filed under Rattus norvegicus [4] was 4.5 mg/kg. Moreover, the Cholesterol reduction in the assay with Rattus norvegicus [7] was -49%.

On to `CCCCCNC(=O)Nc1c(OCCCn2cnc(C)c2-c2ccccc2)cccc1N(C)C`, for which the IC50 in assay [1] was determined as 210 nM; at O-acyltransferase, 85 nM. Also, in the assay with Rattus norvegicus [7], the Cholesterol reduction was -46%.

As to `CCNC(=O)Nc1c(OCCCn2cnc(-c3ccccc3)c2)cccc1N(C)C`, the IC50 in assay [1] was greater than 10000 nM; at O-acyltransferase it was 870 nM. Moreover, the Cholesterol reduction in the assay with Rattus norvegicus [5] is on record as 2%.

For the compound `CCCCCNC(=O)Nc1c(OCCCn2cnc(-c3ccc(OC)cc3)c2)cccc1N(C)C`, the IC50 in assay [1] worked out at 1330 nM; at O-acyltransferase it was 59 nM. For the same compound, in the assay with Rattus norvegicus [7], the Cholesterol reduction is reported as -36%.

For `CCCCCNC(=O)Nc1c(OCCCn2cc(-c3ccc(OC)cc3)nc2C)cccc1N(C)C`, the IC50 in assay [1] worked out at 730 nM; at O-acyltransferase, 160 nM. For the same compound, the Cholesterol reduction with Rattus norvegicus [7] was -15%.

Turning to `CCCCCNC(=O)Nc1cccc(OCCCn2cnc(-c3ccccc3)c2C)c1N(C)C`, the figures for the concentration for half-maximal inhibition (IC50) (in [1]; against O-acyltransferase) were 3200 nM and 5800 nM, respectively.

On to `CCCCCNC(=O)Nc1c(N(C)C)ccc(C)c1OCCCn1cnc(-c2ccccc2)c1`, for which the IC50 in [1] stood at 250 nM; against O-acyltransferase, 410 nM.

As to `CCCCCC(=O)Nc1c(OCCCn2cnc(-c3ccccc3)c2)cccc1N(C)C`, the results for the 50% inhibitory concentration (IC50) (in [1]; at O-acyltransferase) were 100 nM and 200 nM, respectively. In addition, in the assay on Rattus norvegicus [5], the Cholesterol reduction is recorded as 3%.

With `CCCCCNC(=O)Nc1c(OCCCNCCc2ccccc2)cccc1N(C)C`, the IC50 in [1] came out at 3440 nM; against O-acyltransferase, 960 nM. The Cholesterol reduction with Rattus norvegicus [7] was -18%.

As to `CCCCCNC(=O)Nc1c(OCCCn2cnc(-c3ccc(OC)cc3)c2)c(Br)cc(Br)c1N(C)C`, the values for the IC50 (in [1]; against O-acyltransferase) were 1300 nM and 2400 nM, respectively.

On to `CCCCCNC(=O)Nc1c(OCCCn2nc3ccccc3n2)cccc1N(C)C`, for which the figures for the IC50 (in [1]; against O-acyltransferase) were 290 nM and 770 nM, respectively. Also, in the assay on Rattus norvegicus [7], the Cholesterol reduction is given as -3.4%.

In the case of `CCCCCNC(=O)Nc1c(NCCCn2cnc(-c3ccccc3)c2C)cccc1N(C)C`, the IC50 worked out at 2200 nM in assay [1] and 470 nM at O-acyltransferase.

As to `CCCCCNC(=O)Nc1c(OCCCCn2cnc(-c3ccccc3)c2)cccc1N(C)C`, the 50% inhibitory concentration (IC50) amounted to 780 nM in assay [1] and 160 nM on O-acyltransferase.

In the case of `CCCCCN(C)C(=O)Nc1c(OCCCn2cnc(-c3ccccc3)c2)cccc1N(C)C`, the figures for the IC50 (in assay [1]; against O-acyltransferase) were 280 nM and 550 nM, respectively.

Consider `CCCNC(=O)Nc1c(OCCCn2cnc(-c3ccccc3)c2)cccc1N(C)C`, for which the IC50 in assay [1] was 7230 nM; against O-acyltransferase, 660 nM.

Consider `CCCCCNC(=O)Nc1c(OCCCn2ccnc2-c2ccccc2)cccc1N(C)C`, for which the IC50 in [1] turned out to be 480 nM; against O-acyltransferase, 380 nM. Besides, the Cholesterol reduction in the assay on Rattus norvegicus [8] is listed as -12%.

Consider `CCCCCNC(=O)Nc1ccc(OCCCn2cnc(-c3ccccc3)c2C)cc1N(C)C`, for which the IC50 in assay [1] came out at 1500 nM; on O-acyltransferase, 2400 nM.

In the case of `CCCCNC(=O)Nc1c(OCCCn2cnc(-c3ccccc3)c2)cccc1N(C)C`, the IC50 stood at 810 nM in assay [1] and 140 nM at O-acyltransferase. Besides, the Plasma total cholesterol in the assay with Oryctolagus cuniculus [2] was 1190 mg/dL. Also, in the assay listed under Oryctolagus cuniculus [3], the Surface involvement came to 23.5%. The compound also came in with an ED30 in the assay filed under Rattus norvegicus [4] of 75 mg/kg. Besides, the Cholesterol reduction with Rattus norvegicus [5] is given as -37%.

`CN(C)c1cccc(OCCCn2cnc(-c3ccccc3)c2)c1NC(=O)NC(C)(C)C`: the figures for the IC50 (in assay [1]; on O-acyltransferase) were 990 nM and 130 nM, respectively. The Cholesterol reduction in the assay on Rattus norvegicus [5] is given as -12%.

Take `CCCCCNC(=O)Nc1c(OCCn2cnc(-c3ccccc3)c2)cccc1N(C)C`: the IC50 in [1] stood at 1400 nM; on O-acyltransferase, 170 nM.

For `CN(C)c1cccc(OCCCn2cnc(-c3ccccc3)c2)c1NC(=O)NC1CCCCC1`, the IC50 in assay [1] is 1070 nM; against O-acyltransferase, 73 nM. Further, the Cholesterol reduction in the assay on Rattus norvegicus [5] is given as -42%.

Turning to `CCCCCCNC(=O)Nc1c(OCCCn2cnc(-c3ccccc3)c2)cccc1N(C)C`, the figures for the IC50 (in assay [1]; against O-acyltransferase) were 50 nM and 60 nM, respectively. This compound returned a Plasma total cholesterol with Oryctolagus cuniculus [2] of 924 mg/dL. Further, in the assay filed under Oryctolagus cuniculus [3], the Surface involvement is 30.6%. This compound also yielded an ED30 in the assay filed under Rattus norvegicus [4] of 1.3 mg/kg. Moreover, the Cholesterol reduction in the assay with Rattus norvegicus [5] was -57%.

Turning to `CCCCCNC(=O)Nc1c(CCCCn2cnc(-c3ccccc3)c2C)cccc1N(C)C`, the figures for the IC50 (in [1]; against O-acyltransferase) were 140 nM and 170 nM, respectively. Moreover, the Cholesterol reduction in the assay with Rattus norvegicus [7] is on record as -37%.

Take `CCCCCNC(=O)Nc1c(SCCCn2cnc(-c3ccccc3)c2C)cccc1N(C)C`: the IC50 in assay [1] worked out at 58 nM; against O-acyltransferase it was 56 nM.

With `CCCCCNC(=O)Nc1c(OCCCn2cnc(-c3ccc(CCCC)cc3)c2)cccc1N(C)C`, the IC50 in assay [1] came out at 430 nM; at O-acyltransferase it was 54 nM. Moreover, the Cholesterol reduction with Rattus norvegicus [7] is recorded as -46%.

With `CCCCCNC(=O)Nc1c(OCCCn2cnc(-c3ccccc3)c2C)ncnc1N(C)C`, the IC50 was 11000 nM in [1] and 5500 nM at O-acyltransferase.

For `CCCCCNC(=O)Nc1c(OCCCn2nnc(-c3ccccc3)n2)cccc1N(C)C`, the IC50 in assay [1] was determined as 230 nM; against O-acyltransferase it was 23 nM. The Cholesterol reduction in the assay with Rattus norvegicus [7] is -48%.

For the compound `CCCCCNC(=O)Nc1c(OCCCn2cnc(-c3cccc4ccccc34)c2)cccc1N(C)C`, the IC50 in [1] is 1550 nM; on O-acyltransferase, 65 nM. For the same compound, the Cholesterol reduction in the assay on Rattus norvegicus [7] was -30%.

In the case of `CCCCCNC(=O)Nc1c(OCCCn2ncc(-c3ccccc3)n2)cccc1N(C)C`, the results for the IC50 (in assay [1]; against O-acyltransferase) were 180 nM and 32 nM, respectively. Besides, the Cholesterol reduction with Rattus norvegicus [7] was -32%.

In the case of `CCCCCNC(=O)Nc1c(OCCCN2CCC(c3ccccc3)CC2)cccc1N(C)C`, the values for the IC50 (in assay [1]; at O-acyltransferase) were 470 nM and 340 nM, respectively. Further, the Cholesterol reduction in the assay with Rattus norvegicus [7] is -27%.

For the compound `CN(C)c1cccc(OCCCn2cnc(-c3ccccc3)c2)c1NC(=O)NC1CCCC1`, the results for the IC50 (in assay [1]; on O-acyltransferase) were 3530 nM and 240 nM, respectively. The Cholesterol reduction in the assay with Rattus norvegicus [5] is -24%.

For `CCCCCNC(=O)Nc1c(OCCCN2CCN(c3ccccc3)CC2)cccc1N(C)C`, the IC50 in assay [1] was 180 nM. Further, the Cholesterol reduction in the assay on Rattus norvegicus [7] was -44%.

Take `CCCCCNC(=O)Nc1c(OCCCn2cnc3ccccc32)cccc1N(C)C`: the IC50 is 620 nM in assay [1] and 180 nM on O-acyltransferase. Also, in the assay on Rattus norvegicus [7], the Cholesterol reduction is given as -12%.
